According to ChEMBL document CHEMBL1240350, “In vitro activity of CEM-101 against Streptococcus pneumoniae and Streptococcus pyogenes with defined macrolide resistance mechanisms” (Antimicrob Agents Chemother, 2010):
≈ marks a conversion by molar mass, not a printed value.

Columns and labels:
[1] = tested on: Streptococcus pneumoniae; experiment: Antibacterial activity against macrolide-resistant Streptococcus pneumoniae 1076 harboring erm(B) and mef(A) gene after 14 passages and 10 compound-free subculturing by retest method; format: functional
How it was run: (§1)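 Multistep selection by daily serial passage in subinhibitory drug concentrations. Medium was cation-adjusted Mueller-Hinton broth plus 5% lysed horse blood. Each day the next inoculum came from the tube 1–2 dilutions below the MIC whose turbidity matched the growth control, for up to 50 days. Clone MICs by CLSI macrodilution; identity to the parent confirmed by SmaI PFGE.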

[2] = tested on: Streptococcus pyogenes; experiment: Antibacterial activity against macrolide-resistant Streptococcus pyogenes 2011 harboring mef(A) gene after 50 passages following overnight incubation by agar dilution method
[3] = tested on: Streptococcus pneumoniae; experiment: Antibacterial activity against macrolide-susceptible Streptococcus pneumoniae 1077 after overnight incubation by agar dilution method; format: functional
[4] = tested on: Streptococcus pyogenes; experiment: Antibacterial activity against Streptococcus pyogenes harboring mef(A) gene after overnight incubation by agar dilution method; format: functional
How it was run: (§2)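 Clinical isolates collected 1998–2008, with macrolide-resistance genes confirmed by PCR. MICs by agar dilution on Mueller-Hinton agar with 5% sheep blood. Inoculum 10^4 CFU/spot, incubated overnight at 35°C in ambient air. S. pneumoniae ATCC 49619 was the quality-control strain in every run.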

[5] = tested on: Streptococcus pneumoniae; experiment: Antibacterial activity against macrolide-resistant Streptococcus pneumoniae 1635 harboring erm(A) gene after overnight incubation by agar dilution method; format: functional
[6] = tested on: Streptococcus pyogenes; experiment: Antibacterial activity against macrolide-resistant Streptococcus pyogenes harboring erm(A) gene after overnight incubation by agar dilution method; format: functional
How it was run: (§3)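 Agar dilution MICs on Mueller-Hinton agar with 5% sheep blood. Inoculum 10^4 CFU/spot, incubated overnight at 35°C in ambient air. Clinical S. pneumoniae or group A streptococcal isolates; resistance genotypes (erm(B), erm(A), mef(A)/mef(E)) were assigned by PCR. S. pneumoniae ATCC 49619 served as QC strain in each run. Range, MIC50 and MIC90 reported per phenotype group.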

[7] = tested on: Streptococcus pyogenes; experiment: Antibacterial activity against macrolide-susceptible Streptococcus pyogenes 2132 after overnight incubation by agar dilution method
[8] = tested on: Streptococcus pneumoniae; experiment: Antibacterial activity against macrolide-susceptible Streptococcus pneumoniae 7127 harboring S20N mutation in L4 ribosomal protein and A105V mutation in L22 ribosomal protein after 38 passages and 10 compound-free subculturing by retest method; format: functional
[9] = tested on: Streptococcus pyogenes; experiment: Antibacterial activity against macrolide-resistant Streptococcus pyogenes 237 harboring mutation in L4 ribosomal protein after overnight incubation by agar dilution method
[10] = tested on: Streptococcus pyogenes; experiment: Antibacterial activity against Streptococcus pyogenes harboring erm(B) gene after overnight incubation by agar dilution method; format: functional; how it was run: as §2
[11] = tested on: Streptococcus pneumoniae; experiment: Antibacterial activity against Streptococcus pneumoniae harboring erm(B) gene after overnight incubation by agar dilution method; format: functional; how it was run: as §2
[12] = tested on: Streptococcus pneumoniae; experiment: Antibacterial activity against macrolide-resistant Streptococcus pneumoniae 2686 harboring mutation in L4 ribosomal protein after overnight incubation by agar dilution method; format: functional
[13] = tested on: Streptococcus pneumoniae; experiment: Antibacterial activity against macrolide-resistant Streptococcus pneumoniae 2686 harboring mutation in L4 ribosomal protein after 22 passages and 10 compound-free subculturing by retest method; format: functional
[14] = tested on: Streptococcus pyogenes; experiment: Antibacterial activity against macrolide-resistant Streptococcus pyogenes 237 harboring mutation in L4 ribosomal protein after 20 passages and 10 compound-free subculturing by retest method
[15] = tested on: Streptococcus pyogenes; experiment: Antibacterial activity against macrolide-resistant Streptococcus pyogenes 237 harboring mutation in L4 ribosomal protein after 43 passages and 10 compound-free subculturing by retest method
[16] = tested on: Streptococcus pyogenes; experiment: Antibacterial activity against macrolide-resistant Streptococcus pyogenes 2094 harboring erm(A) gene after 34 passages and 10 compound-free subculturing by retest method
[17] = tested on: Streptococcus pneumoniae; experiment: Antibacterial activity against macrolide-resistant Streptococcus pneumoniae 24 harboring erm(B) gene after 14 passages and 10 compound-free subculturing by retest method; format: functional; details: Streptococcus pneumoniae, 24; read-out: MIC; how it was run: as §1
[18] = tested on: Streptococcus pneumoniae; experiment: Antibacterial activity against macrolide-resistant Streptococcus pneumoniae harboring mef(A) gene after overnight incubation by agar dilution method; format: functional; how it was run: as §3
[19] = tested on: Streptococcus pneumoniae; experiment: Antibacterial activity against macrolide-resistant Streptococcus pneumoniae 3009 harboring mutation in 23S rRNA after 25 passages and 10 compound-free subculturing by retest method; format: functional
[20] = tested on: Streptococcus pyogenes; experiment: Antibacterial activity against macrolide-resistant Streptococcus pyogenes 2094 harboring erm(A) gene after 43 passages and 10 compound-free subculturing by retest method
[21] = tested on: Streptococcus pyogenes; experiment: Antibacterial activity against macrolide-resistant Streptococcus pyogenes 2368 harboring erm(B) gene after 6 passages and 10 compound-free subculturing by retest method
[22] = tested on: Streptococcus pyogenes; experiment: Antibacterial activity against macrolide-resistant Streptococcus pyogenes 2094 harboring erm(A) gene after overnight incubation by agar dilution method
[23] = tested on: Streptococcus pneumoniae; experiment: Antibacterial activity against macrolide-resistant Streptococcus pneumoniae 2686 harboring mutation in L4 ribosomal protein after 25 passages and 10 compound-free subculturing by retest method; format: functional
[24] = tested on: Streptococcus pneumoniae; experiment: Antibacterial activity against macrolide-susceptible Streptococcus pneumoniae after overnight incubation by agar dilution method; format: functional; how it was run: as §3
[25] = tested on: Streptococcus pneumoniae; experiment: Antibacterial activity against macrolide-resistant Streptococcus pneumoniae 3665 harboring mef(A) gene after overnight incubation by agar dilution method; format: functional
[26] = tested on: Streptococcus pneumoniae; experiment: Antibacterial activity against macrolide-susceptible Streptococcus pneumoniae 7127 harboring S20N mutation in L4 ribosomal protein and A105V mutation in L22 ribosomal protein after 29 passages and 10 compound-free subculturing by retest method; format: functional
[27] = tested on: Streptococcus pneumoniae; experiment: Antibacterial activity against macrolide-resistant Streptococcus pneumoniae harboring erm(B) gene after overnight incubation by agar dilution method; format: functional; how it was run: as §3
[28] = tested on: Streptococcus pneumoniae; experiment: Antibacterial activity against Streptococcus pneumoniae harboring mef(A) gene after overnight incubation by agar dilution method; format: functional; how it was run: as §2
[29] = tested on: Streptococcus pneumoniae; experiment: Antibacterial activity against macrolide-susceptible Streptococcus pneumoniae 7127 harboring S20N mutation in L4 ribosomal protein and A105V mutation in L22 ribosomal protein after 15 passages and 10 compound-free subculturing by retest method; format: functional
[30] = tested on: Streptococcus pyogenes; experiment: Antibacterial activity against macrolide-resistant Streptococcus pyogenes 2368 harboring erm(B) gene after overnight incubation by agar dilution method
[31] = tested on: Streptococcus pneumoniae; experiment: Antibacterial activity against macrolide-resistant Streptococcus pneumoniae harboring mutation in L4 ribosomal protein after overnight incubation by agar dilution method; format: functional; how it was run: as §3
[32] = tested on: Streptococcus pneumoniae; experiment: Antibacterial activity against penicillin-susceptible Streptococcus pneumoniae after overnight incubation by agar dilution method; format: functional
How it was run: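 Agar dilution on Mueller-Hinton agar supplemented with 5% sheep blood. Inoculum 10^4 CFU/spot, incubated overnight at 35°C in ambient air. Test strains were clinical pneumococcal isolates. S. pneumoniae ATCC 49619 was included as the quality control strain in each run. MIC range, MIC50 and MIC90 were reported for each susceptibility category.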

Compound | MIC [1] [µg/mL] | MIC [3] [µg/mL] | MIC50 [4] [µg/mL] | MIC90 [4] [µg/mL] | MIC [5] [µg/mL] | MIC50 [6] [µg/mL] | MIC90 [6] [µg/mL] | MIC [7] [µg/mL] | MIC [8] [µg/mL] | MIC [9] [µg/mL] | MIC50 [10] [µg/mL] | MIC90 [10] [µg/mL] | MIC [12] [µg/mL] | MIC [13] [µg/mL] | MIC [14] [µg/mL] | MIC [15] [µg/mL] | MIC [16] [µg/mL] | MIC [17] [µg/mL] | MIC50 [18] [µg/mL] | MIC90 [18] [µg/mL] | also measured
CCC[C@@H]1C[C@@H](C(=O)N[C@@H]([C@H]2O[C@H](SC)[C@H](O)[C@@H](O)[C@H]2O)[C@H](C)Cl)N(C)C1 [CLINDAMYCIN] | > 64 | 0.016 (≈ 0.0376 µM) | 0.06 (≈ 0.141 µM) | 0.125 (≈ 0.294 µM) | 0.06 (≈ 0.141 µM) | 0.125 (≈ 0.294 µM) | 0.25 (≈ 0.588 µM) | 0.06 (≈ 0.141 µM) | 0.03 (≈ 0.0706 µM) | 0.06 (≈ 0.141 µM) | > 64 | > 64 | 0.03 (≈ 0.0706 µM) | 0.03 (≈ 0.0706 µM) | 0.03 (≈ 0.0706 µM) | 1 (≈ 2.35 µM) | > 64 | > 64 | 0.06 (≈ 0.141 µM) | 0.06 (≈ 0.141 µM) | MIC [2]: 0.06 µg/mL (≈ 0.141 µM); MIC50 [11]: > 64 µg/mL; MIC [19]: 1 µg/mL (≈ 2.35 µM); MIC [20]: 0.06 µg/mL (≈ 0.141 µM); MIC [21]: > 64 µg/mL; MIC [22]: 0.06 µg/mL (≈ 0.141 µM); MIC [23]: 0.03 µg/mL (≈ 0.0706 µM); MIC50 [24]: 0.03 µg/mL (≈ 0.0706 µM); MIC90 [24]: 0.06 µg/mL (≈ 0.141 µM); MIC [25]: 0.016 µg/mL (≈ 0.0376 µM); MIC [26]: 0.06 µg/mL (≈ 0.141 µM); MIC50 [27]: > 64 µg/mL; MIC50 [28]: 0.06 µg/mL (≈ 0.141 µM); MIC90 [28]: 0.06 µg/mL (≈ 0.141 µM); MIC [29]: 1 µg/mL (≈ 2.35 µM); MIC [30]: > 64 µg/mL; MIC50 [31]: 0.06 µg/mL (≈ 0.141 µM); MIC90 [31]: 0.125 µg/mL (≈ 0.294 µM); MIC50 [32]: 0.06 µg/mL (≈ 0.141 µM); MIC90 [32]: > 64 µg/mL
CC[C@H]1OC(=O)[C@H](C)[C@@H](O[C@H]2C[C@@](C)(OC)[C@@H](O)[C@H](C)O2)[C@H](C)[C@@H](O[C@@H]2O[C@H](C)C[C@H](N(C)C)[C@H]2O)[C@](C)(O)C[C@@H](C)CN(C)[C@H](C)[C@@H](O)[C@]1(C)O [AZITHROMYCIN] | > 64 | 0.03 (≈ 0.0401 µM) | 8 (≈ 10.7 µM) | 8 (≈ 10.7 µM) | 2 (≈ 2.67 µM) | 16 (≈ 21.4 µM) | > 64 | 0.06 (≈ 0.0801 µM) | 0.06 (≈ 0.0801 µM) | 4 (≈ 5.34 µM) | > 64 | > 64 | > 64 | > 64 | 4 (≈ 5.34 µM) | 8 (≈ 10.7 µM) | 16 (≈ 21.4 µM) | > 64 | 4 (≈ 5.34 µM) | 8 (≈ 10.7 µM) | MIC [19]: > 64 µg/mL; MIC [20]: 4 µg/mL (≈ 5.34 µM); MIC [21]: > 64 µg/mL; MIC [22]: 4 µg/mL (≈ 5.34 µM); MIC [23]: > 64 µg/mL; MIC50 [24]: 0.125 µg/mL (≈ 0.167 µM); MIC [25]: 8 µg/mL (≈ 10.7 µM); MIC [26]: 1 µg/mL (≈ 1.34 µM); MIC50 [28]: 4 µg/mL (≈ 5.34 µM); MIC90 [28]: 8 µg/mL (≈ 10.7 µM); MIC [29]: > 64 µg/mL; MIC [30]: > 64 µg/mL; MIC50 [32]: 4 µg/mL (≈ 5.34 µM); MIC90 [32]: > 64 µg/mL
